Env fusion inh = blocks HIV Env-driven cell-cell fusion; HeLa-JRFL Env/CEM21 cell fusion, luciferase; inhibition, % at 12.3 µM; actives 1.1% (n = 360,000); AID 651610;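 active = mean replicate inhibition score of at least 50 and every replicate individually at or above 50; inconclusive = only one of the two criteria met; inactive = mean below 50 and not all replicates reaching 50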;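 also: 0% = plate neutral controls and 100% = maraviroc near 300 nM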
S100A4 inh HTS = inhibitors of human S100A4 binding to myosin IIA peptide; S100A4/TAMRA-MyoIIA peptide fluorescence polarization; inhibition, % at 10.7 µM; P26447; actives 0.14% (n = 360,000); AID 652163;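 active = mean inhibition of at least 70% across replicates, with every replicate also reaching that level; inconclusive = mean inhibition reaches 70% but some replicates fall short; inactive = mean inhibition below 70%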
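Material: S100A4 monomer protein / Buffer or medium: 50 mM HEPES pH 7.2, 10 mM CaCl2, 100 mM KCl / Times: 5 min incubation before reading / Benchmarks: neutral control DMSO, positive control TFP / Reagent: labelled myosin peptide probe, 5 nM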
FGF22 binding = binders of recombinant human FGF22 by thermal shift | SYPRO orange fluorescence; percent of sucrose octasulfate shift, DMSO zero | actives 1.5% (n = 340,000) | activity (Tm shift, normalised), % at 9.99 µM;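 active = mean Tm shift, scaled 0 neutral to 100 positive control, at about 1.3% or above, every replicate too, limit read from the data; inconclusive = no clear call, values can overlap the other calls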
F508del corr = correctors of CFTR F508del function in bronchial epithelial cells; activity (quench increase), % at 7.58 µM; actives 0.36% (n = 350,000); CFBE cells, YFP halide quenching; stimulated with forskolin plus potentiator P3; % fluorescence drop versus neutral controls;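 active = mean added fluorescence quench of at least 8% versus neutral control, with both replicates also reaching 8%; inconclusive = only one of the mean or replicate conditions met; inactive = mean below 8% and not both replicates reaching 8%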;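 also: cells transiently co-express mutant CFTR-F508del with the halide-sensitive YFP; corrector assay measuring rescue of mutant channel to the surface after 24 h compound exposure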
E-sel inducer = E-selectin induction on HUVECs | activation, % at 7.58 µM | AID 686992 | actives 0.37% (n = 260,000) | HUVEC E-selectin immunofluorescence imaging; normalized: neutral wells 0, TNF-alpha wells 100 | P16581;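 active = mean E-selectin-positive cell signal at least 10% of the positive control, reached in at least 60% of replicates, without over 20% cell loss; inconclusive = no rule given, readout overlaps actives, possibly toxicity-flagged; inactive = the rest, including those meeting only one limit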
Target sequence (P16581 whole entry, looked up): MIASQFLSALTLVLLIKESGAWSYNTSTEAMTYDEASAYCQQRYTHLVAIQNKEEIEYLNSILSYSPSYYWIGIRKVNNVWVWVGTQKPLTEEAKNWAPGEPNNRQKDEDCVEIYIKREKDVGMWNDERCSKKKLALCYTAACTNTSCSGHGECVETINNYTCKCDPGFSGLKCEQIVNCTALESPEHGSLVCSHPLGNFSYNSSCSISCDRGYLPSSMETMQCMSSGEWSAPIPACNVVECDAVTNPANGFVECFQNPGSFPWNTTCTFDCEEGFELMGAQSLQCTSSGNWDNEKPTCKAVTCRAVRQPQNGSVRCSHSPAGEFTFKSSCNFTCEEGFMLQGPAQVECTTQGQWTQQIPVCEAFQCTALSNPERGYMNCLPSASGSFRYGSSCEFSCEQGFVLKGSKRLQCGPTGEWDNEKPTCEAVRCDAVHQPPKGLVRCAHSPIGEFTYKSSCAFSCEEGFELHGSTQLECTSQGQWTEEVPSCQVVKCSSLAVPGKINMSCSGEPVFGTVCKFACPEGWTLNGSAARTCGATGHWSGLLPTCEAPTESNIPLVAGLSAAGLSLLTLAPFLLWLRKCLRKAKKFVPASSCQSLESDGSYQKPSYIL
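Test system: HUVEC | Signal: Immunofluorescence imaging | Read-out: Percent E-selectin-positive cells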
* = called active by the depositor; i = inactive; ? = inconclusive; / = not tested or not shown; [ ] = another dose, or the depositor's remark. In the library only some 2.7% were active in any assay of this set; here they are far more common.

SMILES	Env fusion inh	S100A4 inh HTS	FGF22 binding	F508del corr	E-sel inducer
COc1ccccc1CNC(=O)C[C@@H]1CC[C@@H](NC(=O)CN(C)C)[C@H](CO)O1	-4[16.7 µM]	20	0	1	0
CC(C)NC(=S)N/N=C1\CCCc2ccccc21	25	1	43*	0	/
C[C@@H]1CN([C@H](C)CO)C(=O)Cc2cc(NC(=O)CCN3CCOCC3)ccc2O[C@H]1CN(C)Cc1ccccc1	31[16.7 µM]	-11	-1	-2	0
O=C(Cc1c(F)cccc1Cl)NCCN1CCOCC1	11	-5	43*	0	/
CCCN(C)C[C@H]1Oc2cc(C3=CCCCC3)ccc2S(=O)(=O)N([C@H](C)CO)C[C@@H]1C	-17[16.7 µM]	/	/	-1	?
CNC(=S)NCC(O)c1ccc([N+](=O)[O-])cc1 (configuration not stated)	-18	-4	44*	1	/
C[C@@H]1CN([C@H](C)CO)C(=O)c2cccc(NC(=O)C3CC3)c2O[C@@H]1CN(C)Cc1ccccc1	/	-12	1	0	72*
Cc1ccc(-c2nc(NC(=O)CSc3nnc(C)s3)ns2)cc1	14	-2	0	2	0
COC(=O)c1ccccc1OC(=O)c1cccnc1	/	1	0	-3	/
CC(C)(C)C(=O)/C(=C/c1cccc([N+](=O)[O-])c1)n1cncn1	i	/	/	/	/
CC(C)NC(=O)N(C)C[C@@H]1Oc2ccc(NC(=O)Cn3cnnn3)cc2C(=O)N([C@H](C)CO)C[C@H]1C	-9[16.7 µM]	/	/	2	59*
COc1ccc2c3c([nH]c2c1)[C@H](CO)N(S(C)(=O)=O)CC31CCN(Cc2cccc(F)c2)CC1	/	/	/	8.3*	0
COc1ccc2c3c(n(C)c2c1)[C@@H](CO)N(C(=O)NC(C)C)CC31CN(CC2CCCC2)C1	/	/	/	2	0
Cc1noc(C)c1NC(=O)N[C@H]1CC[C@@H](CC(=O)Nc2ccc(-c3ccccc3)cc2)O[C@H]1CO	-9[16.7 µM]	10	0	-2	0
CCCCN(C)CCNS(=O)(=O)c1ccc2c(c1)n(C)c(=O)c(=O)n2C	-13	-1	0	-2	164*
COc1ccc(N(CC(=O)Nc2c(C)cccc2C)S(=O)(=O)c2ccccc2[N+](=O)[O-])c(OC)c1	6	3	43*	-2	/
Cc1ccc(C(C(=O)NC2CCCCC2)N(C(=O)Cc2c[nH]c3ccccc23)c2ccccc2)o1 (configuration not stated)	112*	/	/	/	/
Cc1cccc(C)c1NC(=O)N1CCN(c2nc3ccccc3s2)CC1	72*	/	/	/	/
Cc1ccc(S(=O)(=O)N[C@H]2CC[C@@H](CCNC(=O)Nc3ccc(Cl)cc3)O[C@@H]2CO)cc1	49[16.7 µM]	-3	1	1	0
C[C@@H]1CN([C@@H](C)CO)C(=O)c2cc(NC(=O)Nc3ccccc3)ccc2O[C@H]1CN(C)C(=O)Nc1ccc(C(F)(F)F)cc1	7[16.7 µM]	-5	0	-1	?
CCN1C(=O)c2cccc3c(N)ccc(c23)C1=O	-5	4	-1	19*	0
COCC(=O)Nc1ccc2c(c1)C(=O)N(C)C[C@H](OC)[C@@H](C)CN(CC1CCCCC1)[C@@H](C)CO2	/	-2	0	0	-1
CCN(CC)c1ccc(/C=N/N2C(C)CCCC2C)c(O)c1 (configuration not stated)	73*	10	0	-3	5
CN1C(=O)c2cc(NC(=O)c3ccc(Cl)cc3)ccc2OC[C@@H]2O[C@H](CC(=O)NCc3cccc(F)c3)CC[C@@H]21	/	7	0	1	0
Cc1ccc(S(=O)(=O)Nc2ccc3c(c2)C(=O)N([C@@H](C)CO)C[C@@H](C)[C@H](CN(C)C(=O)Nc2ccc4c(c2)OCO4)OCCCC[C@@H](C)O3)cc1	-35[16.7 µM]	-7	0	0	0
SMILES	Env fusion inh	S100A4 inh HTS	FGF22 binding	F508del corr	E-sel inducer
O=C(CSc1ccc2ccccc2n1)NCc1ccc2c(c1)OCO2	1	0	43*	-1	0
O=C(Cn1cc(Br)ccc1=O)Nc1ccc2c(c1)OCO2	-32	15	0	1	0
COC(=O)[C@@]1(C)[C@H]2C(=O)N(Cc3ccccc3)C(=O)[C@H]2[C@H]2CN=C(SCc3ccccc3)N21	77*	13	42	1	3
CCCCn1c2c(cc(C(=O)OC)c1=O)C(=O)CCC2	-21	-3	0	-2	0
O=C(NCc1cccs1)c1nc2c(nnn2Cc2ccccc2Cl)c(=O)[nH]1	111*	/	/	/	/
C/C=C/c1cnc2c(c1)C(=O)N([C@H](C)CO)C[C@H](C)[C@@H](CN(C)C(=O)NC1CCCC1)O2	4[16.7 µM]	6	1	1	0
O=C(CN1CCc2ccccc2C1)NC1CCCC1	11	-3	43*	0	1
CCCc1cc(C(=O)NCCc2ccccc2)no1	1	5	0	-3	0
C[C@@H]1CN([C@H](C)CO)C(=O)Cc2cc(NS(=O)(=O)c3cccs3)ccc2O[C@@H]1CN(C)S(=O)(=O)c1cn(C)cn1	-4[16.7 µM]	-5	0	-4	0
CCC(=O)N1CC2(CCN(Cc3nccs3)CC2)c2c(n(C)c3cc(OC)ccc23)[C@H]1CO	/	5	0	0	0
O=C(CN(C(=O)c1csnn1)c1ccc2c(c1)OCCO2)NCc1ccc(F)cc1	4	2	0	3	39*
COc1ccc2c3c(n(C)c2c1)[C@@H](CO)N(Cc1ccncc1)CC31CCN(C(=O)Nc2cccc(F)c2)CC1	/	-6	0	-5	0
COc1cccc(CNC(=O)C[C@H]2CC[C@H](NC(C)=O)[C@H](CO)O2)c1	18[16.7 µM]	-3	0	-4	-1
COc1ccc(C(CCNCc2ccc(OC(C)C)cc2)C(C)C)cc1 (configuration not stated)	25	-20	0	-2	0
C=CC[C@H](CC(=O)N(CCO)Cc1ccccc1)C(=O)NC[C@H](OC(=O)[C@@H](CC=C)Cc1ccc(F)cc1)c1ccccc1	68*	-8	0	3	0
CNc1nc(-c2ccc(OC)cc2)c(-c2ccc(OC)cc2)s1	1	-2	0	-1	0
O=c1cc(CSc2ccc(Cl)cc2)nc(-c2ccncc2)[nH]1	11	44	43*	/	/
COc1cccc2cc(C(=O)NCCN3CCOCC3)c(=O)oc12	8	2	0	9.6*	0
CC(C)NC(=O)Nc1ccc2c(c1)CC(=O)N([C@@H](C)CO)C[C@H](C)[C@H](CN(C)S(=O)(=O)c1cccs1)O2	57*[16.7 µM]	3	0	-2	0
